APOBEC3G inh: inhibitors of human APOBEC3G DNA deaminase; Q9HC16; recombinant A3G, ssDNA deamination FAM/TAMRA fluorescence; inhibition, % at 20 µM; 330,000 compounds, 0.28% hits;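 active means inhibition of at least 40% at 20 µM, with no more than 30% in the related APOBEC3A deaminase screen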;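 further: plate controls were DMSO wells with A3G for no effect and wells lacking A3G enzyme for full effect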
Target sequence (Q9HC16 whole entry, looked up): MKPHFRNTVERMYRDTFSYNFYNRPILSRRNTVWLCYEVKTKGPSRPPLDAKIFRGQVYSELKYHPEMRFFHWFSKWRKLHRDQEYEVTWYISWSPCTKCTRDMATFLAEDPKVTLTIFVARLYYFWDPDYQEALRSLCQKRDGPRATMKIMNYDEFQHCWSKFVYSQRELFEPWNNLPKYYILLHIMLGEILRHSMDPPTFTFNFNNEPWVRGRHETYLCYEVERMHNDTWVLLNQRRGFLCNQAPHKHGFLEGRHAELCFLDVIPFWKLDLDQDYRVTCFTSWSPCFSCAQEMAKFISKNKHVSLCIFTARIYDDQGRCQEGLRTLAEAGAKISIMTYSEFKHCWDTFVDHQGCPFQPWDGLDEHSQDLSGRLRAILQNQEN
A3A deaminase: human APOBEC3A DNA deaminase inhibition; recombinant A3A, FAM/TAMRA ssDNA deamination fluorescence; inhibition, % at 20 µM; 330,000 compounds, 0.41% hits;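 active means at least 40% inhibition at 20 µM here, with at most 30% in a related deaminase screen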;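 further: plate controls were A3A with DMSO for no effect and wells lacking A3A enzyme for full effect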
Target sequence (P31941 whole entry, looked up): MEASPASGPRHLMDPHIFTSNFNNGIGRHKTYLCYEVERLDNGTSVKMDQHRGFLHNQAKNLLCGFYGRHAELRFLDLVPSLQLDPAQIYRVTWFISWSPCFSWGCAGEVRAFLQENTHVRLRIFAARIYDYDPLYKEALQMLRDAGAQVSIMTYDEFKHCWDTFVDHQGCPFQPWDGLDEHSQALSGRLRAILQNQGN
PfG6PD inh: PfG6PD (Plasmodium falciparum) enzyme inhibition | PfGluPho enzyme, NADPH resazurin-diaphorase fluorescence | inhibition, % at 20 µM | 350,000 compounds, 0.78% hits | AID 504690;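 active means inhibition reaching at least a set limit at 20 µM in the primary screen, cut at about 59% in these data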;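 further: 0% = DMSO wells with substrate and 100% = DMSO wells lacking glucose-6-phosphate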
PfM18AAP inh: PfM18AAP enzyme inhibition. AID 1822. 290,000 compounds, 1.2% hits. inhibition, % at 7.35 µM. recombinant PfM18AAP, H-Glu-NHMec fluorogenic cleavage;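 active means inhibition above the campaign mean inhibition over all tested compounds plus 3 SD, cut at about 28% in these data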;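 further: 0% = plate median of test compound wells and 100% = 2 mM ZnCl2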
HKDC1 inhibitor: HKDC1 (human) hexokinase inhibition; Q2TB90; inhibition, % at 20 µM; recombinant HKDC1, G6PDH/diaphorase resazurin coupled fluorescence; 340,000 compounds, 0.16% hits;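 active means inhibition above about 35% when tested at 20 µM, limit read from the data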;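 further: plate controls were DMSO wells with enzyme for no effect and DMSO wells lacking enzyme for full effect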
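Test system: recombinant HKDC1 (HK5) hexokinase enzyme, produced in-house / Doses: 20 µM test compound, 1% DMSO / Timing: 90 min, room temperature / Detection: G6PDH/diaphorase-coupled fluorescence, 1 mM NADP, 100 µM resazurin, 525/613 nm / Control set: DMSO wells with and without enzyme mix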
UBC9 SUMO inh: blocks human SUMOylation mediated by UBC9 | 290,000 compounds, 0.36% hits | AID 2006 | HTRF SUMOylation assay, SAE1/SAE2 + UBC9, in vitro | inhibition, % at 35 µM | P63279; in the data active means inhibition above about 50%, passing the limit was not always enough; inconclusive means no clear call, values can overlap the other calls
PfGluPho conf: confirmation of Plasmodium falciparum G6PD inhibitors | shares compounds with PfG6PD inh | recombinant PfGluPho, NADPH-diaphorase-resazurin fluorescence | inhibition, % at 20 µM | 2,400 compounds, 34% hits;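 active means inhibition of at least 50% at 20 µM in any single replicate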;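 further: 0% = DMSO with substrate and 100% = DMSO lacking glucose-6-phosphate substrate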
Diaph ctr 10uM: inhibits diaphorase or oxidizes, flagging false PfG6PD hits | shares compounds with PfG6PD inh | diaphorase-coupled resazurin reduction, fluorescence, NADPH 10 uM | inhibition, % at 20 µM | 820 compounds, 39% hits | AID 504862;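 active means average inhibition reaching 50% or more with the compound at 20 µM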;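 further: resorufin red fluorescence formed as diaphorase reduces resazurin using NADPH; 0% = DMSO with enzyme and 100% = DMSO without enzyme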
Diaph ctr 30uM: inhibits diaphorase or oxidizes, flagging false PfG6PD hits; shares compounds with PfG6PD inh; Diaphorase/resazurin coupled assay, resorufin fluorescence, 30 uM NADPH; inhibition, % at 20 µM; 820 compounds, 29% hits; AID 504863;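 active means inhibition averaging 50% or more, tested at 20 µM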;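 further: 0% = DMSO with enzyme and 100% = DMSO wells lacking diaphorase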
* hit, by the source's call; ? = inconclusive; . = not tested or not shown. An excerpt weighted towards active compounds, which were near 2.4% of everything screened.

SMILES	APOBEC3G inh	A3A deaminase	PfG6PD inh	PfM18AAP inh	HKDC1 inhibitor	UBC9 SUMO inh	PfGluPho conf	others
Cc1c(Cl)cccc1NC(=S)N(Cc1ccco1)C(C)c1ccccn1 (stereo unspecified)	-4	-2	6	2	-5	21	.
COc1ccc2cc(C3=CC(=O)CCC3)ccc2c1	.	.	79*	.	2	.	35
O=C(CC(=O)Nc1cccc(Cl)c1)N/N=C\c1ccccc1	-8	-7	84*	-1	3	-15	41
O=C(Cn1c(=O)cnc2ccccc21)NCC(=O)Nc1ccc(F)c(F)c1	0	1	-4	.	-5	.	.
Cc1ccc(S(=O)(=O)N(C)C)cc1NC(=O)CSc1nc2ncc(Cl)cc2[nH]1	-9	-2	66*	.	1	.	52*	Diaph ctr 10uM=15;Diaph ctr 30uM=39
CC(C)(C)c1ccc(O)c(O)c1	36	2	81*	.	-1	.	72*	Diaph ctr 10uM=8;Diaph ctr 30uM=2
Cn1c(C(=O)Nc2ccc3c(c2)OCO3)cc2sccc21	-5	6	81*	5	8	1	22
Cc1nn(C)c(C)c1-c1c(C#N)c(N)nc2c1CCCCCC2	0	1	0	2	-4	25	.
S=C(Nc1ccc2cn[nH]c2c1)Nc1ccc(Cl)cc1Cl	-6	-2	38	7	9	0	.
O=C(N/N=C/c1ccncc1)c1cc2ccccc2o1	-2	-4	8	-2	-10	10	.
CCCCNC(=O)C(=O)N/N=C/c1cccc(Br)c1	-4	-2	0	-9	-8	8	.
Fc1cccc(Cl)c1C1Nc2cccc3cccc(c23)N1	0	-2	44	3	14	56	.
CCOc1ccccc1N(CC(=O)Nc1ccccc1C(=O)N1CCOCC1)S(C)(=O)=O	-3	4	-9	1	-4	4	.
O=C(Nc1ccc(SC(F)F)cc1)C12CCC(CC1)C2	-1	1	72*	1	-7	-16	18
COc1cc2cccc(OC)c(=O)c2c(O)c1OC	6	7	-9	2	-8	8	.
c1ccc(Cc2nnc3n2N=C(c2ccccc2)CS3)cc1	-7	-4	61*	2	-1	23	22
C/C(=N\Nc1cccc([N+](=O)[O-])c1)c1cc(F)ccc1O	-2	2	84*	-4	-4	1	16
Cc1ccc(NC(=O)C2Cc3ccccc3CN2C(=O)c2ccccc2)cc1Cl (stereo unspecified)	-7	-1	94*	7	-2	-27	32
C=CCOc1c(Cl)cc(CNc2ccc(N(C)C)cc2)cc1OC	0	-2	79*	7	5	-74	51*	Diaph ctr 10uM=0;Diaph ctr 30uM=-3
COc1cc(CNC(C)(C)CO)cc(Br)c1OCc1ccc(Cl)cc1	-10	-2	-2	-5	-4	1	.
CCOc1cccc2cc(-c3csc(NC(=O)CCC(=O)NCCCN4CCC(C)CC4)n3)c(=O)oc12	0	2	.	4	.	5	.
O=C(Cc1ccc(Cl)cc1)Nc1cccc(S(=O)(=O)Nc2ccccc2F)c1	-2	0	3	-1	-1	0	.
CC1=CC(=Nc2c(C)n(C)n(-c3ccccc3)c2=O)C=C(C)C1=O	3	2	72*	1	6	16	57*	Diaph ctr 10uM=64*;Diaph ctr 30uM=69*
COC(=O)c1ccc2c(c1)NC(=O)c1ccccc1S2	-8	-7	-18	4	-1	10	.
CCOC(=O)c1ccc2c(c1)[nH]c(=S)n2CC	-6	-3	33	0	-8	5	.
SMILES	APOBEC3G inh	A3A deaminase	PfG6PD inh	PfM18AAP inh	HKDC1 inhibitor	UBC9 SUMO inh	PfGluPho conf	others
FC(F)(F)c1cc(CO[C@@H]2CCCN[C@@H]2c2ccccc2)cc(C(F)(F)F)c1	-1	8	67*	.	-1	.	22
O=C(c1cc(-c2ccc(Cl)cc2)n(-c2ccc(Cl)c(Cl)c2)n1)N1CCOCC1	-6	4	31	-2	3	2	.
COc1ccc(N(CC(=O)NCCSCc2ccccc2C)S(=O)(=O)c2ccccc2)cc1	0	1	1	3	-3	-27	.
O=[N+]([O-])c1ccc(S(=O)(=O)NN=Cc2ccc3c(c2)OCO3)cc1	.	.	-15	.	-5	.	.
COc1cccc(N2[C@@H](CC(=O)O)c3cc(C(F)(F)F)ccc3S2(=O)=O)c1	48	38	72*	.	2	.	26
COc1ccc(Cl)cc1NC(=O)c1cccc([N+](=O)[O-])c1O	.	.	77*	.	15	.	57*	Diaph ctr 10uM=42;Diaph ctr 30uM=38
CN(C(=S)Nc1ccc(Oc2ccccc2)cc1)c1ccc(O)cc1	.	.	78*	9	6	26	11
CCOc1cc(/C=C(\C#N)C(=O)NCC2CCCO2)ccc1O (stereo unspecified)	-11	-3	6	8	-4	-15	.
N#CC1=C2SCN(Cc3ccco3)CN2C(=O)CC1c1c(F)cccc1Cl (stereo unspecified)	2	-1	66*	19	3	4	22
Cc1ccc2[nH]c3nc(SCCN4CCOCC4)nnc3c2c1	-5	-1	52	-6	-2	5	.
COc1ccc(/C=C2\C(=O)NC(=O)c3ccccc32)cc1OC	.	.	69*	.	18	.	42
COc1cc(CNn2c(C)n[nH]c2=S)cc(Br)c1OCc1ccc(F)cc1	-14	-3	70*	8	17	-14	33
CCOC(=O)C1(Cc2ccccc2Cl)CCN(Cc2csc(C(C)=O)c2)CC1	-10	-2	63*	7	-9	5	25
O=C1c2ccccc2-c2onc3c(N4CCN(CCO)CC4)cc(N4CCN(C(=O)c5ccco5)CC4)c1c23	4	3	75*	22	24	0	35
O=C(c1cccc(C(F)(F)F)c1)N1CCCCCC1	-6	-5	0	1	-4	8	.
COc1ccc(C(=O)Nc2cc(Cl)ccc2C(=O)O)cc1	-2	2	105*	-13	6	29	51*	Diaph ctr 10uM=45;Diaph ctr 30uM=47
O=C1CC(N2CCN(c3ccc(O)cc3)CC2)C(=O)N1Cc1cccs1 (stereo unspecified)	22	-1	67*	28	-2	6	19
CC(=O)Cn1cnc2c(sc3nc(C)cc(C)c32)c1=O	11	1	-2	1	-5	8	.
CCN(CC)c1ccc(NC(=O)COc2ccccc2C#N)cc1S(=O)(=O)Nc1ccccc1OC	25	4	69*	3	-20	3	32

Screening data from PubChem.
